From the EternaBench riboswitch data

Tested on: MS2 coat protein
Experiment: apparent Kd, MS2 coat protein; higher = weaker binding; RNA-MaP array
In short: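 The designed RNAs, transcribed from sequenced DNA templates on an Illumina sequencing chip, were incubated with fluorescently labeled MS2 coat protein at room temperature. Protein ranged from 1.5 nM to 3 μM, with 0.8–1.5 h incubation at the lowest and 10–20 min at the highest concentrations, in Tris-HCl pH 7.5 buffer with KCl, MgCl2, BSA, DTT, tRNA and Tween20, with or without input ligand. The median of per-cluster binding-curve fits gives the apparent Kd, and designs measured on fewer than 10 clusters were excluded.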

[1] = designed as: OFF switch for flavin mononucleotide, no ligand
[2] = ligand present: flavin mononucleotide, designed as: OFF switch for flavin mononucleotide
[3] = designed as: ON switch for flavin mononucleotide, no ligand
[4] = ligand present: flavin mononucleotide, designed as: ON switch for flavin mononucleotide

For “CACACCGCAGUGAGGAUAUACCAACUGAACGUUGAGUAGAAGGCACAUGAGGAUCACCCAUGUCACUACUGACA”, the “apparent Kd” value [1] was 0.00862 µM and the “apparent Kd” value [2] was 0.0357 µM.

“AUGUGAUAGGAGAAGGGCUGUCCAUGGACAUCACAGUACAUCCACAUGAGGAUCACCCAUGUUAAGCAGGAUAUCCUGUCGUGU” was tested, and the “apparent Kd” value [1] was 0.0272 µM and the “apparent Kd” value [2] was 0.0589 µM.

In the case of “AUGCACUCAGUCAGGAUAUGCAACUUAUAAUACAGGCAGAAGGGACAUGAGGAUCACCCAUGUGGCCGGUAAGA”, the “apparent Kd” value [1] is reported as 0.00913 µM and the “apparent Kd” value [2] is reported as 0.0391 µM.

“CAUAGCAAAAGUGAUACCAGAGUUCGAGGGAACAUGAGGAUCACCCAUGUGCUUGUACAACUCCCUUGGCAGCACAGAGCAAUUA” was tested, and the “apparent Kd” value (designed as: ON switch for theophylline, no ligand) was 0.0231 µM and the “apparent Kd” value (ligand present: theophylline, designed as: ON switch for theophylline) was 0.0103 µM.

For “GAGAGAAAGCCAGGAUAUUAGAACUAGGCACAUGAGGAUCACCCAUGUGGUGAUGAUCAUAAGACUAAGAAGGGGCACCGGAUU”, the “apparent Kd” value [3] was 0.521 µM and the “apparent Kd” value [4] was 0.45 µM.

For “UCAGGUCCGAAGAAGGCGAAGCAACAUUACUAUCGAGGAUAUUCUACAUGAGGAUCACCCAUGUCACCAUCGAUGACAGAGAAU”, the “apparent Kd” value [1] was 0.00765 µM and the “apparent Kd” value [2] was 0.00793 µM.

In the case of “AAAUAUAAUCAGAAGGGUUGCUAAACAUGAGGAUCACCCAUGUGAUAACGAUACGAGUAAAUCGAACAGGAUAUGAUGCAGGUU”, the “apparent Kd” value [3] is reported as 0.0165 µM and the “apparent Kd” value [4] is reported as 0.012 µM.

For “ACAUGAGGAUCACCCAUGUACAUUUAUACUGGGAGACUAUCGUAGGAUAUAUGAACAAGCAUUCUAUAGAAGGACGAAAAGAUC”, the “apparent Kd” value [1] was 0.0594 µM and the “apparent Kd” value [2] was 0.0404 µM.

For “CGGGAACAUGAGGAUCACCCAUGUCAGGAUAUACGCGAUGGCAACAGUGAUUGUUUGUGUAGAAGGGACUUACG”, the “apparent Kd” value [1] was 0.0333 µM and the “apparent Kd” value [2] was 0.0302 µM.

With “AAGGGUCAACAGAAGGUUGUCGAACAUUGCGCCAAAGGAUAUGUCUACCGUUUAAGCGUUCGUCACAUGAGGAUCACCCAUGUU” the “apparent Kd” value [3] was 0.0268 µM and the “apparent Kd” value [4] was 0.0183 µM.

“UUUAGACCUCAACAUGAGGAUCACCCAUGUAAAUCUCUAUCGAGAAGGAAGGAAGGAACCUUGUCUUAGGAUAUCGACAAUUUC” was tested, and the “apparent Kd” value [3] was 0.101 µM and the “apparent Kd” value [4] was 0.0717 µM.

With “ACUACAUGCGAAUACAUGAGGAUCACCCAUGUCCAUAAGACCUAGGAUAUCCAGUAACCCUGCAAGGAGAAGGAGGAGAGCACU” the “apparent Kd” value [3] was 0.0254 µM and the “apparent Kd” value [4] was 0.0196 µM.

In the case of “GUUAGUUGUGAGGAUAUUCAGAGAUCUCGAUCAGAAGAAGGCACUACAUGAGGAUCACCCAUGUAGAUUCUUAU”, the “apparent Kd” value [1] is reported as 0.00525 µM and the “apparent Kd” value [2] is reported as 0.00888 µM.

“CGUGCAUGCUAGUAGGAUAUCCCGCAUGAAACAUGAGGAUCACCCAUGUAGAAGAUCUAUGAUCGGGAGAAGGACUCGUGAGAAAC” was tested, and the “apparent Kd” value [3] was 0.0346 µM and the “apparent Kd” value [4] was 0.0121 µM.

“CAACGACAUGAGGAUCACCCAUGUGAGGAUAUCUACUUGAUCAGGUAACUGCUUCCGAAGAGAAGGCACGGUGA” was tested, and the “apparent Kd” value [1] was 0.0204 µM and the “apparent Kd” value [2] was 0.0195 µM.

“UUCCACCUAAAGCGUUGCCCUCGUGAUGAUACCAGUUUCAGCGGUAACCCUUGGCAGCAUCGGACAUGAGGAUCACCCAUGUGGA” was tested, and the “apparent Kd” value (designed as: OFF switch for theophylline, no ligand) was 0.106 µM and the “apparent Kd” value (ligand present: theophylline, designed as: OFF switch for theophylline) was 0.213 µM.

In the case of “GGCGUAUCAGGAUAUGCGUUUUGAGACAUGAGGAUCACCCAUGUCCUUAGCUCAGUUAAAGCAGAAGGGAUUAUUA”, the “apparent Kd” value [1] is reported as 0.0169 µM and the “apparent Kd” value [2] is reported as 0.0341 µM.

“UGGAAGUAAGGAUAUCCGCGCGCGGGUUUUGCGCACGCACUGGAGAAGGUACAUGAGGAUCACCCAUGUUCGUC” was tested, and the “apparent Kd” value [1] was 0.00985 µM and the “apparent Kd” value [2] was 0.00959 µM.

“GACAUCCUCACAAUACAUGAGGAUCACCCAUGUGAAGUGGCCUAGGAUAUUCAAGAGUGGGUCACGAAGAAGGAGGCUGCAGGA” was tested, and the “apparent Kd” value [1] was 0.0333 µM and the “apparent Kd” value [2] was 0.0283 µM.

“UAGAUAUGAGGAUAUACAUGAGGAUCACCCAUGUGGUUAUCAAACGACAUGACAUUUAGUAGAAGGCAAACAUC” was tested, and the “apparent Kd” value [1] was 0.0235 µM and the “apparent Kd” value [2] was 0.021 µM.

In the case of “UAGUCGUGGGCAGGAUAUCACUUUAUGCCAAUAUGAGAAGGGCCGGUGACAAGGCGGGCGACCACAUGAGGAUCACCCAUGUAC”, the “apparent Kd” value [1] is reported as 0.0796 µM and the “apparent Kd” value [2] is reported as 0.0479 µM.

For “AAGUUGAGCACAAAGGAUAUUUGUAAACAAACAUGAGGAUCACCCAUGUGAACAAUAGUACAUACAAAGAAGGUUGAGAUACAUGU”, the “apparent Kd” value [3] was 0.0542 µM and the “apparent Kd” value [4] was 0.0259 µM.

“CCAGGGCUCGAGAAGGCCCGCGCGGUUCAGUACGUAGGUACAUGAGGAUCACCCAUGUCGGAUUGGGAGGAUAUCGAUUCUUGU” was tested, and the “apparent Kd” value [3] was 0.335 µM and the “apparent Kd” value [4] was 0.0801 µM.

“AAUUGGUGACUAGGAUAUUAGGGAUGGCCGUACUAAGAAGGAGUCGUGCUAACAUGAGGAUCACCCAUGUAUUGGAAGCCUUAA” was tested, and the “apparent Kd” value [1] was 0.0155 µM and the “apparent Kd” value [2] was 0.0134 µM.
